From PubChem BioAssay
CSN inh: blocks human CSN-mediated cullin deneddylation. AID 651999. Q92905. 0.38% of 360,000 active. Purified CSN, SCF-Nedd8-OG deneddylation, fluorescence polarization. inhibition, % at 12.5 µM;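 active = pattern-corrected inhibition above about 35%, with an unprinted fluorescence ratio check between 0.5 and 1.5, limit read from the data, passing the limit was not always enough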
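Test system: Human Csn5 produced in HEK293T cells | Compound: 12.5 µM single point | Times: 90 min, room temperature | Signal: Fluorescence polarization readout | Read-out basis: % inhibition of substrate cleavage by Csn5 | Controls: no-enzyme wells high, enzyme-with-substrate wells low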
MBD2 inh: inhibitors of human MBD2 binding to methylated oligonucleotide. 0.31% of 370,000 active. AID 686964. inhibition, % at 4.4 µM. TR-FRET; in the data active = inhibition above about 13%
Target sequence (Q9UBB5 whole entry, looked up): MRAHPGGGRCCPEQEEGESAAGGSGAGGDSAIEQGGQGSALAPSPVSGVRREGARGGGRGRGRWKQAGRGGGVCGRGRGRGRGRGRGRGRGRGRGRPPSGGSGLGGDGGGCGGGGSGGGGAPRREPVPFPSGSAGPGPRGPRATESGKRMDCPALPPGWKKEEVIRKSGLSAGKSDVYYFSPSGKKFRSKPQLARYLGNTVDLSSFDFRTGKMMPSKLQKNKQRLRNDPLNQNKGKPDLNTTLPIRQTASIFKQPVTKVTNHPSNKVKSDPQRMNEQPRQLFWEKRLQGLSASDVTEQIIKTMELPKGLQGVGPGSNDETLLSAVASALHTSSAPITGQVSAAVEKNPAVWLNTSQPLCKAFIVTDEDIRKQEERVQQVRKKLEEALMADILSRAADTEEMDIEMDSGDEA
LEDGF integ inh: blocks HIV-1 LEDGF/p75-dependent DNA integration. 0.64% of 370,000 active. AID 743269. TR-FRET IN-LEDGF/p75 DNA integration, Eu/Cy5. inhibition, % at 3.7 µM;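 active = inhibition above the screen-wide mean plus 3 SD, cut at about 13% in these data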;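 note: signal is the Cy5 over europium emission ratio at 671 and 618 nm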
UHRF1 MBD2 ctr: UHRF1 methyl-DNA binding inhibition. Q96T88. UHRF1 binding to methylated oligo, TR-FRET. inhibition, % at 4.4 µM. 0.75% of 370,000 active; in the data active = inhibition above about 21%;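 note: UHRF1 SRA domain binding a hemimethylated CpG hairpin DNA probe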
rCAG binder: r(CAG) repeat RNA binding; AID 651821; 1.3% of 370,000 active; inhibition, % at 3 µM; TO-PRO-1 dye displacement fluorescence;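 active = inhibition above the plate cutoff, the mean of all test compounds on that plate plus 3 SD, cut at about 35% in these data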;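 note: higher means more dye released from RNA so lower well fluorescence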
ATG4B inhibitor: blocks human ATG4B protease cleavage of LC3 substrate; ATG4B cleavage of LC3-PLA2, NBD-HPC fluorescence, 1 h; AID 504462; 0.51% of 340,000 active; inhibition, % at 8.33 µM; Q9Y4P1; in the data active = inhibition above about 40%
rCAG bind conf: r(CAG) RNA repeat binding, confirmation. inhibition, % at 3 µM. TO-PRO-1 dye displacement fluorescence. shares compounds with rCAG binder. 70% of 4,300 active;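 active = inhibition above a per-plate cutoff, the mean inhibition of sample wells plus 3 SD, cut at about 35% in these data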;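 note: loss of TO-PRO-1 fluorescence as compound displaces dye from 1x1 AA loop RNA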
dCAG dye counter: counter-screen for rCAG RNA binders: DNA CAG dye complex inhibitors. shares compounds with rCAG binder. d(CAG) DNA oligo TO-PRO-1 dye displacement, fluorescence. inhibition, % at 3 µM. 94% of 4,300 active. AID 652068;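 active = inhibition above its plate's cutoff, the mean test-well inhibition plus 3 SD, cut at about 4.8% in these data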;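 note: hits displace the dye from DNA and so lower well fluorescence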
DNA CAG DR: counter-screen for rCAG binders: inhibitors of DNA CAG TO-PRO-1 complex | shares compounds with rCAG binder | AID 686960 | DNA CAG/GTC duplex TO-PRO-1 dye displacement fluorescence | IC50, µM | 20% of 250 active; in the data active = IC50 below about 10 µM
Each line names hits and unclear results; the compound was inactive in the other large screens (follow-up assays come after a bar, where shown). Most compounds without a hit are left out; they make up all but 3.1% or so of the library.

CO[C@@H]1[C@@H](OC(N)=O)[C@@H](O)[C@H](Oc2ccc3c(O)c(NC(=O)c4ccc(O)c(CC=C(C)C)c4)c(=O)oc3c2C)OC1(C)C	rCAG binder 50 (no result: ATG4B inhibitor) | rCAG bind conf 56 | dCAG dye counter 26
O=C(O)CCc1ccc(-c2ccccc2)n1NC(=O)c1sc2ccccc2c1Cl	rCAG binder 56.7 | rCAG bind conf inactive | dCAG dye counter 10.8
O=C(NCc1cc(C(F)(F)F)ccc1Cl)c1cccc2c1C(=O)c1ccc(N3CCOCC3)cc1S2(=O)=O	none
O=C(Nc1cccc([N+](=O)[O-])c1)c1cc2ccccc2cc1O	rCAG binder 39.0 | rCAG bind conf 37.3 | dCAG dye counter 15.8
CCCS(=O)(=O)c1c(S(=O)(=O)CCC)c2c(N)cccn2c1C(=O)c1ccccc1	rCAG binder 42.9 | rCAG bind conf inactive | dCAG dye counter 10.3
C=CCN1C(=O)[C@@H](CC(=O)NCCC(C)C)[C@]2(C(=O)OC)CCCCC=C12	none (no result: CSN inh, ATG4B inhibitor)
Cc1ccc(OCCOc2ccc(Cl)cc2Cl)c(Br)n1	none (no result: CSN inh, rCAG binder, ATG4B inhibitor)
N#Cc1c(NC(=O)/C=C/c2ccco2)sc2c1CCCC2	rCAG binder 38 | rCAG bind conf inactive | dCAG dye counter 14
Cc1ccc(NC(=O)Cc2cccc(OC(F)(F)F)c2)c(S(=O)(=O)N2CCOCC2)c1	none (no result: CSN inh, ATG4B inhibitor)
O=C(O)Cn1cc(/C=N/Nc2ccc([N+](=O)[O-])cn2)c2ccccc21	rCAG binder 37.4 | rCAG bind conf inactive | dCAG dye counter 7.5
COc1ccc(S[C@]2(C(=O)N(C)C)CC(=O)N(c3ccccc3)[C@@H]2c2ccc(OC)cc2)cc1	none (no result: CSN inh, ATG4B inhibitor)
COc1ccc([C@H]2OC(=O)C[C@@H]2C(=O)N2CCCCC2)cc1OC	none (no result: CSN inh, ATG4B inhibitor)
CCOc1cc(C(=O)NC(=S)Nc2ccc(Cl)c(C(=O)O)c2)cc(OCC)c1OCC	rCAG binder 41 | rCAG bind conf inactive | dCAG dye counter 5.6
Cc1cc(N2CCN(C(=O)Oc3ccc(-c4ccccc4)cc3)CC2)c2ccccc2n1	none (no result: CSN inh, ATG4B inhibitor)
O=S1(=O)c2ccc(Br)cc2OC[C@@H](Cc2ccccc2)N1Cc1cn(Cc2ccc(C(F)(F)F)cc2)nn1	none (no result: CSN inh, ATG4B inhibitor)
CC1(C(=O)NS(=O)(=O)c2cccc(Cl)c2)CCN1C(=O)C1(c2ccc(Cl)cc2)CC1 (stereo unspecified)	rCAG binder 43.1 (no result: ATG4B inhibitor) | rCAG bind conf 44.8 | dCAG dye counter 9.8
CCCn1c(N)c(N(CCOC)C(=O)c2cc(-c3ccco3)nc3ccccc23)c(=O)[nH]c1=O	none
O=C(CSc1nnc(COc2ccccc2)n1-c1ccccc1)Nc1ccc(S(=O)(=O)Nc2nccs2)cc1	rCAG binder 75 (no result: CSN inh, ATG4B inhibitor) | rCAG bind conf 65 | dCAG dye counter 28
COC(=O)c1cc(C(C)c2ccccc2O)n2ccccc12 (stereo unspecified)	none (no result: CSN inh, ATG4B inhibitor)
N#Cc1c(-c2cccs2)nc(SCc2ccc(Cl)cc2)[nH]c1=O	rCAG binder 87, ATG4B inhibitor 49 | rCAG bind conf 88 | dCAG dye counter 68
CC(C)N1CCc2c(sc(NC(=O)c3nc4ccccc4s3)c2C(N)=O)C1	none
COc1cc(C(=O)NCC(=O)OCc2ccccc2Cl)cc(OC)c1OC	none
CC(C)c1ccc(C(CC(=O)O)NC(=O)c2cccs2)cc1 (stereo unspecified)	none
COc1cccc(C2c3[nH]c4ccccc4c3C[C@H]3C(=O)N(c4ccccc4C(=O)N4CCC[C@H]4C(=O)O)C(=O)N23)c1 (stereo partly specified)	none
CCOc1ccc([C@@H]2CC=C(C(=O)O)[C@H](c3ccc(F)cc3)N2S(=O)(=O)c2ccc(C)cc2)cc1	rCAG binder 51.6 | rCAG bind conf 51.2 | dCAG dye counter 14.8
COc1cc(C(=O)Nc2c(C(=O)O)[nH]c3ccc(Br)cc23)cc(OC)c1OC	rCAG binder 83.8 | rCAG bind conf 78.2 | dCAG dye counter 40.3
COc1ccc(CN=Cc2c(C(=O)O)[nH]c3ccccc23)cc1	none
